Sampled rows, rich in hits. Any-hit rate of the full collection: about 2.9%.
PfM18AAP inh-1: blocks P. falciparum M18 aspartyl aminopeptidase; recombinant PfM18AAP, H-Glu-NHMec fluorogenic cleavage; inhibition, % at 7.35 µM; 1.2% of 290,000 active; AID 1822;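 active = inhibition above the campaign mean inhibition over all tested compounds plus 3 SD, cut at about 28% in these data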
Apaf-1 inh: blocks human Apaf-1 apoptosome activity; AID 489030; O14727; reconstituted apoptosome caspase-3 activity, DEVD-Rh110 fluorescence; inhibition, % at 20 µM; 0.71% of 330,000 active; active = inhibition of at least 40% at 20 µM
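Material: reconstituted apoptosome with Apaf-1, cytochrome c, caspase-9, procaspase-3, dATP. Technique: Rh110 fluorescence intensity. Buffer or medium: pH 7.5 Hepes buffer with CHAPS, BSA, DTT. Times: 30 min plus 50 min, RT.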
UBC13 polyUb: human UBC13 polyubiquitination inhibition; AID 485273; 0.47% of 330,000 active; P61088; UBC13 polyubiquitin chain formation, TR-FRET; inhibition, % at 20 µM; in the data active = inhibition above about 45%, passing the limit was not always enough
Target sequence (P61088 whole entry, looked up): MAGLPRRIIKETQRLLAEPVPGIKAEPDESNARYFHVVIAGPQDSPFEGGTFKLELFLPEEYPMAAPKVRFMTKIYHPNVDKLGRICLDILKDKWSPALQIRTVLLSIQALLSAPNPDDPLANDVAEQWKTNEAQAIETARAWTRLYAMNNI
EBNA-1 inhibitor: blocks EBNA-1 binding to DNA; EBNA-1 DNA binding, fluorescence polarization; inhibition, % at 14.8 µM; 0.34% of 300,000 active; AID 1950; in the data active = inhibition above about 28%
PfG6PD inh: PfG6PD (Plasmodium falciparum) enzyme inhibition | PfGluPho enzyme, NADPH resazurin-diaphorase fluorescence | inhibition, % at 20 µM | 0.78% of 350,000 active;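 active = inhibition reaching at least a set limit at 20 µM in the primary screen, cut at about 59% in these data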
ZTA counter: ZTA (EBV) inhibition in EBNA-1 counter-screen; inhibition, % at 11 µM; 0.15% of 320,000 active; ZTA-DNA binding, fluorescence polarization; in the data active = inhibition above about 33%
Target sequence (P03206 whole entry, looked up): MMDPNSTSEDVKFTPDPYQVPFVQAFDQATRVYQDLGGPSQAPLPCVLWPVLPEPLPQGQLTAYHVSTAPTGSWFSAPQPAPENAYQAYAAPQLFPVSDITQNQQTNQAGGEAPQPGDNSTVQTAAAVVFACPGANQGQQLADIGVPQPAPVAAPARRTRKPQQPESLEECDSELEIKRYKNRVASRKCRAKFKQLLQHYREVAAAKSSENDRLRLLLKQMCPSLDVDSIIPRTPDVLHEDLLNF
PfM18AAP inh-2: PfM18AAP inhibition, confirmation | inhibition, % at 7.35 µM | AID 2170 | shares compounds with PfM18AAP inh-1 | 28% of 2,400 active | recombinant PfM18AAP, H-Glu-NHMec fluorogenic cleavage;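 active = mean inhibition over replicate wells above the hit cutoff set for the earlier primary screen, cut at about 29% in these data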
CTSL1 confirm: Cathepsin L (human) inhibition, confirmation | AID 2178 | inhibition, % at 5.96 µM | 2,400 tested, under 10 active | shares compounds with PfM18AAP inh-1 | purified cathepsin L1, Z-Leu-Arg-MCA fluorescence;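 active = average inhibition across replicates above the hit cutoff set in the earlier primary screen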
Target sequence (P07711 whole entry, looked up): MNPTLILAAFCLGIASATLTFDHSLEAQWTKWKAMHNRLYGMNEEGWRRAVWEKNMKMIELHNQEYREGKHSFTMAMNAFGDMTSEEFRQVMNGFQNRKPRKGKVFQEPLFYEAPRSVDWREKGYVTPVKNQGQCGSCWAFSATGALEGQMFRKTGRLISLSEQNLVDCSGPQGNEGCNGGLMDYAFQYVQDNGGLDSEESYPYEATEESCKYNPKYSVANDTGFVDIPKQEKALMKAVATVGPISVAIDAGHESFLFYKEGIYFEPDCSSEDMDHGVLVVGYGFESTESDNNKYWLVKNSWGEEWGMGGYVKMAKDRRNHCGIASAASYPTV
Of the large screens only hits and unclear results are named; the others gave an inactive call (follow-up assays come after a bar, where shown).

NS(=O)(=O)c1ccc(CCNC(=O)c2ccc[nH]c2=S)cc1	PfM18AAP inh-1 43 | PfM18AAP inh-2 inactive | CTSL1 confirm inactive
COc1ccc(N2C(=O)CSC2c2ccc(F)cc2)cc1 (stereo unspecified)	none
O=C(CNC(=O)c1cccs1)OCC(=O)c1ccccc1	none
O=C(NCC1CCCO1)C(=O)c1c[nH]c2ccccc12 (stereo unspecified)	none
O=C(COC(=O)c1cccc(NS(=O)(=O)c2ccc(F)c(F)c2)c1)NC(=O)NC1CCCC1	none
COc1cc(CN2CCCCCC2)c([N+](=O)[O-])cc1OC	PfM18AAP inh-1 33 | PfM18AAP inh-2 inactive | CTSL1 confirm inactive
O=C(CN1C(=O)/C(=C/c2ccco2)SC1=S)NC1CCS(=O)(=O)C1 (stereo unspecified)	PfM18AAP inh-1 39 | PfM18AAP inh-2 inactive | CTSL1 confirm inactive
CN(C)c1ccc(NC(N)=S)cc1	PfM18AAP inh-1 49 | PfM18AAP inh-2 inactive | CTSL1 confirm inactive
CCOc1cc(C2C(C(=O)c3ccco3)=C(O)C(=O)N2CCc2ccccc2)ccc1O (stereo unspecified)	PfM18AAP inh-1 33 | PfM18AAP inh-2 inactive | CTSL1 confirm inactive
CC(=O)N/C(N)=N/c1nc(=O)c2ccccc2s1	none
CCOCCCn1c(=O)c2ccccc2n2c(=S)[nH]nc12	PfM18AAP inh-1 46 | PfM18AAP inh-2 inactive | CTSL1 confirm inactive
Cc1cc(NC(=O)CSc2nnc(Cc3ccccc3)o2)no1	PfM18AAP inh-1 40 | PfM18AAP inh-2 inactive | CTSL1 confirm inactive
FC(F)(F)c1ccccc1NC(=S)NN=C1CCCCCC1	PfM18AAP inh-1 39 | PfM18AAP inh-2 inactive | CTSL1 confirm inactive
O=C(COC(=O)Cc1cccc(C(F)(F)F)c1)NC1CCS(=O)(=O)C1 (stereo unspecified)	none (no result: PfM18AAP inh-1)
COc1ccc(NC(=S)NCCCc2ccccc2)cc1	none
COc1ccc(C(c2c(C)[nH][nH]c2=O)c2c(C)[nH][nH]c2=O)cc1Br	PfM18AAP inh-1 36 | PfM18AAP inh-2 inactive | CTSL1 confirm inactive
COc1ccc(C(O)c2nccc3cc(OC)c(OC)cc23)cc1OC (stereo unspecified)	none
Nc1ccc(-n2nc3ccccc3n2)cc1	none (no result: PfM18AAP inh-1)
O=C(CN1CCN(c2ccccc2F)CC1)c1ccc(O)c(O)c1	PfM18AAP inh-1 60 (no result: EBNA-1 inhibitor, ZTA counter) | PfM18AAP inh-2 37 | CTSL1 confirm inactive
CCOC(=O)N1CCN(C(=O)c2ccc3c(c2)sc2nc(-c4ccc(OC)cc4)cn23)CC1	none
CCCOC(=O)Nc1nc2ccccc2o1	none
Oc1ccccc1C=NN=Cc1ccccc1Cl	none (no result: PfM18AAP inh-1, Apaf-1 inh, UBC13 polyUb, EBNA-1 inhibitor, ZTA counter)
O=[N+]([O-])c1cc(C=Nc2cccc3c(O)cccc23)ccc1Cl	PfM18AAP inh-1 39 (no result: PfG6PD inh) | PfM18AAP inh-2 inactive | CTSL1 confirm inactive
O=C(COc1ccccc1)NCc1n[nH]c(=S)n1-c1ccccc1	PfM18AAP inh-1 42 | PfM18AAP inh-2 inactive | CTSL1 confirm inactive
Cc1cc(C)nc(NC(=O)c2ccc(Br)cc2)n1	none
CCOc1cc(C(=O)Nn2cnnc2)cc(OCC)c1OCC	PfM18AAP inh-1 35 | PfM18AAP inh-2 inactive | CTSL1 confirm inactive
Cc1ccc(NNC(=O)c2ccc(Cl)cc2)nn1	PfM18AAP inh-1 33 | PfM18AAP inh-2 inactive | CTSL1 confirm inactive
O=C(c1ccc(-c2ccc([N+](=O)[O-])cc2Cl)o1)N1CCOCC1	PfM18AAP inh-1 39 | PfM18AAP inh-2 inactive | CTSL1 confirm inactive
NS(=O)(=O)c1ccc(NC(=S)NC2CCCC2)cc1	PfM18AAP inh-1 46 | PfM18AAP inh-2 inactive | CTSL1 confirm inactive
CCCC(=O)N(c1ccc2oc(=O)sc2c1)S(=O)(=O)c1ccccc1	PfM18AAP inh-1 33 | PfM18AAP inh-2 inactive | CTSL1 confirm inactive
CCc1nnc(N/N=C/c2cc(Br)c(O)cc2O)n1N	PfM18AAP inh-1 62 | PfM18AAP inh-2 54 | CTSL1 confirm inactive
Cn1ccc(C(=O)NC(=S)Nc2ccc([N+](=O)[O-])cc2O)n1	PfM18AAP inh-1 34 (no result: EBNA-1 inhibitor, ZTA counter) | PfM18AAP inh-2 41 | CTSL1 confirm inactive
Cc1ccc(NC(=O)CCN2C(=O)c3cccc4cccc(c34)C2=O)cc1	none
CC(=O)c1ccc2c(c1)N(C)c1ccccc1S2	none
CCc1nnc(N/N=C/c2c(Cl)cccc2Cl)n1N	PfM18AAP inh-1 56 | PfM18AAP inh-2 inactive | CTSL1 confirm inactive
N#C/C(=C\c1coc2ccc(O)cc2c1=O)C(=O)Nc1nc2ccccc2s1	PfM18AAP inh-1 51 | PfM18AAP inh-2 inactive | CTSL1 confirm inactive
O=C(CSc1nnc(CNC(=O)c2ccc(F)cc2)o1)Nc1nccs1	PfM18AAP inh-1 30
CCCOc1ccc(/C=c2\sc3ncnn3c2=O)cc1	PfM18AAP inh-1 73 | PfM18AAP inh-2 39 | CTSL1 confirm inactive
COc1ccc(S(=O)(=O)NNc2nc(C)cc(C)n2)cc1[N+](=O)[O-]	PfM18AAP inh-1 62 | PfM18AAP inh-2 39 | CTSL1 confirm inactive
COc1ccc2[nH]c(=O)c(CN(Cc3nnnn3Cc3ccco3)C3CCCCC3)cc2c1	none
COc1ccc(Sc2ccccc2CN(C)C)cc1OC	none
COc1ccc(OC)c(C2=CC(=O)C[C@H](c3ccc4c(c3)OCO4)C2)c1	none (no result: PfM18AAP inh-1, EBNA-1 inhibitor)
CCSc1nnc2ccc(-c3ccc(OC)c(OC)c3)nn12	none
Cc1ccc(C(=O)Oc2ccc(Br)cc2C(=S)N2CCOCC2)cc1	none
COc1ccc(/C=C/c2ccc3cccc(O)c3n2)cc1Br	none
O=C(NN1C(=O)/C(=C/C=C/c2ccccc2)SC1=S)c1ccncc1	none
COCCN(CCOC)Cc1c(O)ccc2c1O/C(=C\c1ccco1)C2=O	PfM18AAP inh-1 38 | PfM18AAP inh-2 inactive | CTSL1 confirm inactive
Cc1cc(C)nc(SCNC(=O)c2ccc(F)cc2)n1	PfM18AAP inh-1 50 | PfM18AAP inh-2 inactive | CTSL1 confirm inactive
COc1ccc(OCc2cc(C(=O)NCC3CCCCO3)no2)c(Cl)c1 (stereo unspecified)	none
O=C(O)c1ccc(S(=O)(=O)Nc2ccc3c(c2)OCCO3)cc1	none
CC(=O)Oc1ccc2occ(/C=N/c3cc(=O)[nH]c(=S)[nH]3)c(=O)c2c1	PfM18AAP inh-1 35 | PfM18AAP inh-2 inactive | CTSL1 confirm inactive
Oc1ccc2c(c1)C1CCCC1(N1CCOCC1)O2 (stereo unspecified)	PfM18AAP inh-1 36 | PfM18AAP inh-2 inactive | CTSL1 confirm inactive

Assay outcomes from PubChem BioAssay.
